Assay outcomes from PubChem BioAssay.
Only some compounds are listed: those with a hit (about 2.9% of all), similar ones and a draw of the others.
GSIS activator = GLuc luminescence reporter in INS-1E cells, primary screen for activators of glucose-dependent secretion of insulin; 370,000 tested, 0.61% active; INS-1E GLuc reporter insulin secretion, 2-3 h; activation, % at 16.6 µM;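 active means lowest replicate activation of at least 40%, so every replicate reaches that level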;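 further: 0% = median of neutral control wells and 100% = median of IBMX positive control wells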
dFosB act-1 = activators of delta FosB homodimer, primary screen, biochemical, fluorescence polarization, TAMRA-CDK5 oligo, single point. Protein FosB (Mus musculus), P13346. purified delta FosB; percent of positive-control signal above neutral wells. activation, % at 25 µM. 340,000 tested, 0.99% active;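 active means mean activation above about 17%, with every replicate also reaching it, limit read from the data, passing the limit was not always enough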
Env fusion inh = inhibitors of HIV-1 Env-driven cell-cell fusion, primary screen, HeLa-JRFL effector, CEM21 target cells, luciferase | inhibition, % at 12.3 µM | 360,000 tested, 1.1% active;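 active means mean replicate inhibition score of at least 50 and every replicate individually at or above 50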;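 further: 0% = plate neutral controls and 100% = maraviroc near 300 nM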
PAX8 inh HTS = inhibitors of PAX8-driven TPO luciferase reporter, primary screen, RMG-I cells, single concentration. SteadyGlo, 24 h. inhibition, % at 12.6 µM. 360,000 tested, 1.2% active. AID 652154, 2013;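 active means mean replicate inhibition at least 60% with every replicate also reaching 60%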;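 further: luciferase light reporting Pax8 driven TPO promoter activity; plate controls were median of neutral control wells for no effect and mitoxantrone controls for full effect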
CDK5 inh = inhibitors of human CDK5/p35 kinase, primary screen, biochemical, single concentration; Cyclin-dependent kinase 5 (Homo sapiens) + Cyclin-dependent kinase 5 activator 1 (Homo …; Recombinant CDK5/p35, ADP-Glo luminescence, 60 min; inhibition, % at 10 µM; 330,000 tested, 0.01% active; AID 488839, 2010;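 active means highest replicate inhibition of at least 50% and at least 75% of replicates reaching 50%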;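 further: plate controls were DMSO neutral control for no effect and GW8510 at 10 µM for full effect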
Target sequence (Q00535 whole entry, looked up): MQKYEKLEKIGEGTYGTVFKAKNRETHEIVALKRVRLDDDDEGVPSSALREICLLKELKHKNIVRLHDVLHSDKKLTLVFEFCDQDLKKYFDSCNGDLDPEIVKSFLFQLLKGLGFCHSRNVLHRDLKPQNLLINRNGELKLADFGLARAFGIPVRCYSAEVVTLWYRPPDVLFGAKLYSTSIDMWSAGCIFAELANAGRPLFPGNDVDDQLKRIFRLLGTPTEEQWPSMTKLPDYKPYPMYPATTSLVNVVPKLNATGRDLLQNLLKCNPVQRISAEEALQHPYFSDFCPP
Target sequence (Q15078 whole entry, looked up): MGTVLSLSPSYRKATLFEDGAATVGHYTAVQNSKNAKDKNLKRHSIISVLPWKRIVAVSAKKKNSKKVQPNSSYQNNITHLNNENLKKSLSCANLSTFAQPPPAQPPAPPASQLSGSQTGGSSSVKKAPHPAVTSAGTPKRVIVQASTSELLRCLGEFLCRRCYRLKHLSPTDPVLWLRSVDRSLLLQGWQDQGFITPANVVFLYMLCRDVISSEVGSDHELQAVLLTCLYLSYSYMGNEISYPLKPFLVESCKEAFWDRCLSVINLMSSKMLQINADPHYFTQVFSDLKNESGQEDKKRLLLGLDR
Cneo AK release = Cryptococcus neoformans cell lysis inducers, primary screen, AK release luminescence, single concentration | C. neoformans lysis, adenylate kinase release luminescence, 4 h; normalised: neutral wells 0, clomiphene wells 100 | lysis activity, % at 15 µM | 360,000 tested, 0.2% active | AID 651654, 2012;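 active means mean lysis activity across replicates of at least 80%, whatever share of replicates individually reach that level; inactive means mean lysis activity below 80%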
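Test system: log-phase Cryptococcus neoformans yeast cells; Quantity: yeast cell density of 5 × 10^6 cells/mL; Buffer or medium: YPD; Doses: single compound concentration per well; Timing: 4 h at 37 °C static, read 1 h later; Measured by: AK luminescence; Read-out basis: lysis from increased AK signal; Control set: Clomiphene as positive control.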
dFosB act-2 = activators of mouse delta FosB DNA binding, confirmation, biochemical, fluorescence polarization, TAMRA-CDK5 oligo, cherry-picked samples; shares compounds with dFosB act-1; purified delta FosB; normalised: neutral wells 0, positive control 100; activation, % at 24.9 µM; 2,400 tested, under 10 active; AID 588690, 2011;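 active means highest replicate activation at or above 34% and every replicate reaching that threshold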;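 further: higher polarization means more probe DNA bound by delta FosB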
* marks the source's active call; other numbers are inactive results; / = no result shown; [ ] = dose if it differs, or a comment.

SMILES	GSIS activator	dFosB act-1	Env fusion inh	PAX8 inh HTS	CDK5 inh	Cneo AK release	dFosB act-2
O=C(CSc1nc2[nH]ncc2c(=O)[nH]1)Nc1ccc(OC(F)(F)F)cc1	1.2	19.1*	0.6	-19.6	-0.2	/	-2.0
CC(=O)Nc1ccc2c(c1)C(=O)N(C)[C@H]1CC[C@H](CC(=O)Nc3cccc(C(C)C)c3)O[C@@H]1CO2	-4.2	/	/	22.6	/	49.4	/
CCOC(=O)c1c(NC(=O)CSc2n[nH]c(-c3ccco3)n2)sc(C)c1C	-0.1	-8.5	-9.1	-13.7	-1.5	-1.2	/
Cn1c(N)c(C(=O)CSc2nn(-c3ccc(F)cc3)c(=S)s2)c(=O)n(C)c1=O	8.6	52.1*	/	-5.6	0.7	-0.5	0.3
O=C1c2cccc3cccc(c23)C(=O)N1CC1CCN(CC(O)COc2ccc3ccccc3c2)CC1 (stereo not given)	-21.0	3.8	-5.3	29.7	-5.9	65.8	/
CO[C@@H]1CN(C)C(=O)c2ccc(NS(C)(=O)=O)cc2OC[C@H](C)N(CCC(F)(F)F)C[C@H]1C	4.3	/	16.2[16.7 µM]	-23.1	/	0.6	/
COc1ccc(CCNC(=O)Cn2nc(C)c3c(C)n(-c4ccccc4)nc3c2=O)c(OC)c1	9.2	-3.3	13.6	11.9	/	-1.0	/
N#C[C@H]1[C@@H](c2ccc(C3=CCCC3)cc2)[C@H](CO)N1C(=O)c1cccc(F)c1	-5.4	/	-2.6[16.7 µM]	13.7	/	0.8	/
Clc1cc2nc(-c3cccnc3Cl)[nH]c2cc1Cl	-14.6	35.5*	-114.9	-186.4	-0.9	-5.4	6.3
CN1CCN(C(=O)C[C@H]2CC[C@@H]3[C@H](COC[C@H](O)CN3C(=O)c3ccc(F)cc3)O2)CC1	4.8	/	/	-5.2	/	0.4	/
Cc1cc(N/N=C/c2cccc(Cl)c2)nc(NCc2ccccc2)n1	-12.9	41.0*	-12.1	34.2	-0.1	0.2	2.5
CCCCCc1cc(=O)oc2c(C(CCN3CCCC(C)C3)c3cc(OC)c(OC)c(OC)c3)c(OC)cc(OC)c12 (stereo not given)	/	19.5*	/	/	-0.8	7.6	-2.0
O=C(Cn1nnc(-c2ccccc2NC(=O)c2ccccc2)n1)Nc1ccc2c(c1)OCCO2	/	44.4*	-173.1	7.3	2.2	4.8	1.9
Cc1nn(-c2ccc(F)cc2)c(Cl)c1/C=N/NC(=O)c1cccs1	7.7	39.1*	-79.5	-182.2	0.1	/	-3.0
Cc1ccc(CNC(=O)CC(C)S(=O)(=O)c2cc3c(cc2C)NC(=O)CO3)cc1 (stereo not given)	4.0	23.5*	6.7	9.4	-0.4	-0.7	2.7
O=C(C[C@@H]1C=C[C@H](NC(=O)C2CCOCC2)[C@@H](CO)O1)Nc1ccc(-c2ccccc2)cc1	10.7	/	3.6[16.7 µM]	-1.8	/	-6.1	/
COc1cccc(S(=O)(=O)N[C@@H]2CC[C@@H](CCn3cc(-c4ccccc4OC)nn3)O[C@@H]2CO)c1	17.1	/	1.2[16.7 µM]	29.2	/	42.8	/
C[C@H]1CN([C@@H](C)CO)C(=O)Cc2cc(NC(=O)Nc3ccc(F)cc3)ccc2O[C@@H]1CN(C)Cc1ccc(Cl)c(Cl)c1	-22.8	/	-3.8[16.7 µM]	0.0	/	-15.0	/
O=C(CCNC(=O)Cn1ccc2ccccc2c1=O)NCCc1ccc(Cl)cc1	7.2	33.2*	10.5	20.5	2.0	-1.9	-6.6
Cc1noc(C)c1S(=O)(=O)N(C)C[C@@H]1Oc2ccc(NS(=O)(=O)c3ccccc3)cc2CC(=O)N([C@@H](C)CO)C[C@H]1C	0.8	/	-19.8[16.7 µM]	-3.3	/	0.3	/
Cc1ccc(S(=O)(=O)N(C)C[C@H]2OCCCC[C@@H](C)Oc3ccc(NS(=O)(=O)c4ccc(F)cc4)cc3C(=O)N([C@H](C)CO)C[C@H]2C)cc1	-15.6	/	-13.6[16.7 µM]	59.7	/	0.4	/
N#CC1=C(N)N2C(=C(C#N)C1c1cccc(Br)c1)Nc1ccccc12 (stereo not given)	-7.2	26.9*	64.8*	-7.6	-0.4	/	-0.7
